PABP polyA inh: PABP-poly(A) binding inhibition; P11940; PABP-poly(A) RNA binding, fluorescence polarization; calls only at 35 µM; 290,000 tested, 1% active;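 note: calls also rest on retests at 20 µM and on dose response follow-up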
Target sequence (P11940 whole entry, looked up): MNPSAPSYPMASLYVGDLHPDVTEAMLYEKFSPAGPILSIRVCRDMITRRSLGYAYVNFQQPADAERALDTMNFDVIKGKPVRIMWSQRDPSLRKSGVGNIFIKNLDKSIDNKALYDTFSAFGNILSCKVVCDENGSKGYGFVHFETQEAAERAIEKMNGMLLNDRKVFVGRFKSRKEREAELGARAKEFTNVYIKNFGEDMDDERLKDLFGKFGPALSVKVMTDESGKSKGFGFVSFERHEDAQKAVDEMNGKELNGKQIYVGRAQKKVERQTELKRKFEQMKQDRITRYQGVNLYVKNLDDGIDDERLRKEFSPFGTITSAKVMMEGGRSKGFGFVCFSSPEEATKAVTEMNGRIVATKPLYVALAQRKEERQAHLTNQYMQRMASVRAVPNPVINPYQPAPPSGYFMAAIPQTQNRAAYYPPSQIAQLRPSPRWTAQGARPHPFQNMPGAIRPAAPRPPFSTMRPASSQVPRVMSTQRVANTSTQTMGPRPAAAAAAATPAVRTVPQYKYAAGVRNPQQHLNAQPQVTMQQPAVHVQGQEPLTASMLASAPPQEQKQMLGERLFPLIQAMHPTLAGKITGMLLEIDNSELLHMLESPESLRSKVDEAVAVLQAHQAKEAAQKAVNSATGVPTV
eIF4H inh: inhibitors of RNA binding by human eIF4H | Q15056 | eIF4H fluorescence polarization binding assay | 290,000 tested, 0.94% active | inhibition, % at 35 µM | AID 2012;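 note: calls also rest on retests at 20 µM and on dose response follow-up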
VIM-2 inh: inhibitors of Pseudomonas aeruginosa VIM-2 metallo-beta-lactamase; purified VIM-2, nitrocefin hydrolysis, epi-absorbance fluorescence; inhibition, % at 5.6 µM; 290,000 tested, 0.89% active; AID 1527;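 active = inhibition above the mean of all tested compounds plus 3 SD, cutoff set per screening run, cut at about 7.5% in these data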;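 note: red hydrolysis product quenches plate fluorescence so inhibitors raise well fluorescence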
MLLE-PAM2 inh: blocks PAM2 peptide binding to the PABP1 MLLE domain; P11940; GST-MLLE / FITC-PAM2 fluorescence polarization; inhibition, % at 20 µM; 360,000 tested, 0.36% active; AID 588489; in the data active = inhibition above about 35%, passing the limit was not always enough
IMP-1 inhibitor: inhibitors of Pseudomonas aeruginosa IMP-1 metallo-beta-lactamase. 290,000 tested, 0.45% active. purified IMP-1, nitrocefin hydrolysis, epi-absorbance fluorescence. inhibition, % at 5.6 µM;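 active = inhibition above the mean plus 3 SD of all compounds in the same screening run, cut at about 4.5% in these data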
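System: purified IMP-1 / Input: IMP-1 dispensed at 0.2 nM / Medium: 50 mM HEPES pH 7.1, 50 µM ZnSO4, 0.05% Brij 35 / Timing: 15 min enzyme–compound preincubation, then 25 min nitrocefin reaction, 25 °C / Technique: plate fluorescence quenching by hydrolysis product, ex 480/em 530 nm / Repeats: singlicate testing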
Large screens that a line does not name were inactive. In the library only some 2.2% were active in any assay of this set; here they are far more common. Unless noted, the rule behind the calls is not given here.

NC(=O)c1c(NC(=O)c2ccncc2)sc2c1CCCC2	none
COc1cc(F)ccc1S(=O)(=O)N1CCN(Cc2ccccc2)CC1	none
COc1ccc(-c2cc(=O)oc3cc(OCC(=O)NCCCn4ccnc4)ccc23)cc1	none
COc1cccc(-n2c(=S)sc3c(=O)n(-c4ccccc4OC)c(=S)[nH]c32)c1	MLLE-PAM2 inh 41
O=C1C2=C(SCCS2)C(=O)N1CCCO	PABP polyA inh active, eIF4H inh 101, MLLE-PAM2 inh 58
Cc1nn(C)c(C(=O)NC(=S)Nc2ccc([N+](=O)[O-])cc2)c1Cl	MLLE-PAM2 inh 40
Cc1cccc(NC(=O)CC2Nc3cccc4cccc(c34)NC2=O)c1 (stereo not drawn)	PABP polyA inh active, eIF4H inh 113
CCOC(=O)c1ccccc1Nc1cc(C)nc2nc(C)nn12	VIM-2 inh 9.5
C#CCNC(=O)C(C)c1ncc(C(F)(F)F)cc1Cl (stereo not drawn)	none
C=C(C(=O)O)C(CCCCCC)C(=O)O (stereo not drawn)	IMP-1 inhibitor 14
C=CCN(CC=C)Cc1cc(=O)oc2ccc3ccccc3c12	none (no result: PABP polyA inh, eIF4H inh, VIM-2 inh, IMP-1 inhibitor)
CC(C)CN1CCN(C2CCN(C(C)C)CC2)C(CCO)C1 (stereo not drawn)	none (no result: MLLE-PAM2 inh)
Cc1cc(C(=O)Nc2ccc(CC(=O)O)cc2)c(C)o1	none
Cc1ccc(NC(=O)CNCc2ccccc2Cl)cc1S(=O)(=O)N(C)C	IMP-1 inhibitor 37
CC1=CC2=C(OC1N(C)C)c1cccc3cccc(c13)C2=O (stereo not drawn)	PABP polyA inh inconclusive, eIF4H inh inconclusive, IMP-1 inhibitor 7.3
O=C(O)c1cccnc1C(=O)N1CCc2c([nH]c3ccccc23)C1C(F)(F)F (stereo not drawn)	VIM-2 inh 9.4
CN(C)C1(CN=Cc2cc(Cl)cc([N+](=O)[O-])c2O)CCCCC1	IMP-1 inhibitor 5.7
CSc1nc2c(=S)[nH]c(=S)[nH]c2s1	MLLE-PAM2 inh 39 (no result: PABP polyA inh, eIF4H inh, VIM-2 inh, IMP-1 inhibitor)
Cc1ccc(NC(=S)NC2CCSc3ccccc32)cc1C (stereo not drawn)	none
CCCN1CCN(CCCNC(=O)c2cc3c(=O)oc4ccc(C)cc4c3s2)CC1	VIM-2 inh 12 (no result: PABP polyA inh, eIF4H inh)
C/C(CC(=O)Nc1cc(C)ccn1)=N\NC(=O)c1ccc(C)cc1	none
O=C(NNS(=O)(=O)c1ccc([N+](=O)[O-])cc1)C(=O)Nc1cccc(C(=O)O)c1	eIF4H inh 60
C=CCn1c(SCC(C)=O)nc2scc(-c3ccco3)c2c1=O	PABP polyA inh active, eIF4H inh 67, IMP-1 inhibitor 16
COc1cc(C(=O)NNC(=S)NC(=O)c2ccc(Cl)cc2)cc(OC)c1OC	eIF4H inh 12
Cc1cc(C)c(S(=O)(=O)Nc2ncn[nH]2)c(C)c1	none
COc1ccc(Nc2cc(C)nc3ncnn23)c(OC)c1	none
CC(=O)c1cccc(CN2CCc3ccc(NC(=O)C4CCCO4)cc3C2)c1 (stereo not drawn)	none
Cc1cccc(OCC(=O)N(Cc2cccs2)C2CCS(=O)(=O)C2)c1C (stereo not drawn)	eIF4H inh 83
CC1CCN(CC(=O)Nc2sc3c(c2C#N)CCC3)CC1	eIF4H inh 50
C[N+](C)(C)c1ccc(/C=N/Nc2nc(Cl)c(C#N)c(Cl)c2Cl)cc1	VIM-2 inh 10
Cc1ccc2c(CC(=O)OCc3cc(=O)n4c(n3)sc3ccccc34)coc2c1	eIF4H inh 70
CC(C)CCNC(=O)c1cnn2c(C(F)(F)F)cc(-c3ccco3)nc12	none
O=S1(=O)CCOCCCN1Cc1cccc(C(F)(F)F)c1	none
O=C(Nc1ccn(-c2ccccc2)n1)c1ccccc1Br	none
O=C(NCC1CCCO1)c1cc(-c2ccco2)nc2ccccc12 (stereo not drawn)	PABP polyA inh active, eIF4H inh 82
Cc1cc(OCC(=O)NC2CC2)c2c(C)c(C)c(=O)oc2c1	none (no result: PABP polyA inh, eIF4H inh)
Cc1nc(NCCc2ccc(S(N)(=O)=O)cc2)c2c3c(sc2n1)CCC3	VIM-2 inh 7.9
CCN1CCN(C(=O)C(C)Sc2nnc3nc(C)cc(C)n23)CC1 (stereo not drawn)	none (no result: PABP polyA inh, eIF4H inh, VIM-2 inh, IMP-1 inhibitor)
O=C(COc1ncnc2ccc(Br)cc12)N1CCOCC1	PABP polyA inh active, eIF4H inh 1.0
CCOc1ccc(C(=O)CC(Sc2ccc(C)cc2)C(=O)O)cc1 (stereo not drawn)	none
COC(=O)CSc1ncnc2c1sc1nc3c(cc12)COC(C)(C)C3	eIF4H inh active
CCCCOc1ccc(-c2nc(SCC(N)=O)n[nH]2)cc1	IMP-1 inhibitor 5.2
NS(=O)(=O)c1cc(C(=O)NC2CCSc3ccccc32)ccc1Cl (stereo not drawn)	PABP polyA inh active, eIF4H inh 106
c1ccc(C2=NNC(c3ccccn3)=NN2)nc1	MLLE-PAM2 inh 43
Cc1ccc2c(c1)N(C)/C(=C/c1cccc[n+]1C)S2	PABP polyA inh active
CCNS(=O)(=O)c1ccc(CCC(=O)N2CCN(c3ccccc3F)CC2)cc1	none
CCc1c(C)sc(NC(=O)c2ccco2)c1C(=O)N1CCOCC1	MLLE-PAM2 inh 40
CCCCc1cc(=O)oc2c(CN3CCCC3)c(O)ccc12	none
CCC(C)(C)C1CCC(NC(=O)N2CCN(c3ccccc3O)CC2)CC1 (stereo not drawn)	none
Cc1sc(-c2ccncc2)nc1OC(=O)c1cc(Cl)cc(Cl)c1	IMP-1 inhibitor 5.7
N#Cc1c(NC(=O)c2ccncc2)sc2c1CCC2	PABP polyA inh active, eIF4H inh 51
C/C(CC(=O)Nc1cc(C)ccn1)=N\NC(=O)c1ccccc1C	PABP polyA inh active
Cc1ccc(Cl)c(N/C=C/C(=O)c2ccccc2)c1	none
CCN(CC)S(=O)(=O)c1cccc(NC(=O)COC(=O)/C=C/c2ccco2)c1	eIF4H inh 69
COc1cccc(CN(C)CC(=O)NC(=O)NCc2ccco2)c1	PABP polyA inh active, eIF4H inh 50
NC1=NC(c2cccc(Cl)c2)N(CCc2ccc(F)cc2)C(N)=N1 (stereo not drawn)	none
CC(=O)[C@@H]1[C@@H](C(=O)c2ccc(F)cc2)[C@]2(C(=O)Nc3ccccc32)[C@H]2C=Cc3cc(F)ccc3N12	none
CN(C(=O)C1CC1)C1CCS(=O)(=O)C1 (stereo not drawn)	none (no result: PABP polyA inh, eIF4H inh, VIM-2 inh, IMP-1 inhibitor)
NC(=O)C1CCN(C(=O)Cc2ccc(-c3ccccc3)cc2)CC1	IMP-1 inhibitor 9.7
CC(C)Cc1cc(CNC(=O)C2CCC(=O)N(Cc3cccc(C(F)(F)F)c3)C2)on1 (stereo not drawn)	none
CCCCNC(=O)C(C#N)c1nc2ccccc2nc1N1CCN(Cc2ccc3c(c2)OCO3)CC1 (stereo not drawn)	none (no result: PABP polyA inh, eIF4H inh, VIM-2 inh, IMP-1 inhibitor)
CCCc1nc2c(C)cc(Br)cn2c1Cc1ccsc1	MLLE-PAM2 inh 43 (no result: PABP polyA inh, eIF4H inh, VIM-2 inh, IMP-1 inhibitor)
